An excerpt weighted towards active compounds, which were near 2.9% of everything screened.
Apaf-1 inh: human Apaf-1 inhibition; reconstituted apoptosome caspase-3 activity, DEVD-Rh110 fluorescence; inhibition, % at 20 µM; O14727; 330,000 compounds, 0.71% hits; active = inhibition of at least 40% at 20 µM;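 also: plate controls were DMSO wells for no effect and DEVD-CHO caspase inhibitor wells for full effect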
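Material: reconstituted apoptosome with Apaf-1, cytochrome c, caspase-9, procaspase-3, dATP. Technique: Rh110 fluorescence intensity. Buffer or medium: pH 7.5 Hepes buffer with CHAPS, BSA, DTT. Times: 30 min plus 50 min, RT.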
MEKK2wt PB1 HTS: raises or lowers MEK5 binding to wildtype human MEKK2 PB1 domain. Q9Y2U5. bead flow cytometry, Alexa488-MEK5 binding to MEKK2 WT; actives lie on both sides. binding response (% of control), % at 10 µM. 290,000 compounds, 1.1% hits. AID 1531; in the data active = binding response below about 67% or above about 130%
MEKK2 mut-MEK5: signal of MEK5 binding to mutant human MEKK2 PB1 domain. AID 1530. bead flow cytometry, Alexa488-MEK5 binding to MEKK2 mutant. 290,000 compounds, 0.35% hits. percent response, % at 10 µM; in the data active = percent response above about 24%, passing the limit was not always enough
MEKK3 PB1 HTS: modulators (inhibitors or enhancers) of MEK5 binding to human MEKK3 PB1 domain. bead-based flow cytometry, Alexa488-MEK5 binding to MEKK3; actives lie on both sides; 0 = blocked by unlabeled MEK5, 100 = vehicle. 290,000 compounds, 1.4% hits. binding response (% of control), % at 10 µM. Q99759;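 active = binding response more than 3 SD above or below the average of its plate-row segment, actives on both sides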;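 also: Alexa488 bead fluorescence after subtracting the streptavidin-only scavenger bead signal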
Target sequence (Q99759 whole entry, looked up, the tested form may be a part): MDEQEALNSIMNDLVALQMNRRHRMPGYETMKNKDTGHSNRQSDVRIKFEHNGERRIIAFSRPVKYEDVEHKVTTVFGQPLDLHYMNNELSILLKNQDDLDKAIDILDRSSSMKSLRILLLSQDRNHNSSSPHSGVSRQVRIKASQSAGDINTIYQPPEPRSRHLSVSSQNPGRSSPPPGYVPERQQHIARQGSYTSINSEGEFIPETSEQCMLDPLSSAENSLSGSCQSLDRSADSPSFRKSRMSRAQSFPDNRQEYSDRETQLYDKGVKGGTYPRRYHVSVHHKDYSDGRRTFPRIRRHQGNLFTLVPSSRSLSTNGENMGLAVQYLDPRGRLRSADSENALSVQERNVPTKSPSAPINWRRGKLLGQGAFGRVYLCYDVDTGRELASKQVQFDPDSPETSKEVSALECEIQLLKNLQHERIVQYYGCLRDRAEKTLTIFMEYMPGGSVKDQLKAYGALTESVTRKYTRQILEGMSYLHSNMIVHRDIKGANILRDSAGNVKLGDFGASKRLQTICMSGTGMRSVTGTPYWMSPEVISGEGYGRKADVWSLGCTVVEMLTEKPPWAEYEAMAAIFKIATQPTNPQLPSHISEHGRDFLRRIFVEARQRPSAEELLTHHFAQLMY
UBC13 inh: human UBC13 polyubiquitination inhibition; P61088; UBC13 polyubiquitin chain formation, TR-FRET; inhibition, % at 20 µM; 330,000 compounds, 0.47% hits; in the data active = inhibition above about 45%, passing the limit was not always enough
MEKK2wt confirm: raises or lowers MEK5 binding to wildtype human MEKK2, retest; shares compounds with MEKK3 PB1 HTS; bead flow cytometry, Alexa488-MEK5 binding to MEKK2 WT; actives lie on both sides; binding response (% of control), % at 10 µM; 5,900 compounds, 2.4% hits; AID 1892; in the data active = binding response below about 16% or above about 210%; inactive = in between
MEKK2mut-MEK5: signal of MEK5 binding to mutant human MEKK2, retest; shares compounds with MEKK3 PB1 HTS; bead flow cytometry, Alexa488-MEK5 binding to MEKK2 mutant; percent response, % at 10 µM; 5,900 compounds, 2% hits; AID 1893; in the data active = percent response mostly above about 71%, no sharp cut-off; inactive = mostly below about 38%;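 also: higher means compound restores mutant binding toward wildtype level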
MEKK3-MEK5 inh: MEKK3-MEK5 PB1 inhibition, single concentration confirmation; shares compounds with MEKK3 PB1 HTS; bead flow cytometry, Alexa488-MEK5 binding to MEKK3; active compounds read low; binding response (% of control), % at 10 µM; 5,900 compounds, 1.8% hits; AID 1894;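 active = binding response below 72% of control, or above a set upper limit, though filed actives all read lower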;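 also: 100% = DMSO only wells and 0% = binding blocked by excess unlabeled MEK5; lower values mean stronger disruption of MEK5 binding to MEKK3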
Numbers without * were called inactive; nt = no result given; [ ] = another dose, or the depositor's remark.

SMILES	Apaf-1 inh	MEKK2wt PB1 HTS	MEKK2 mut-MEK5	MEKK3 PB1 HTS	UBC13 inh	MEKK2wt confirm	MEKK2mut-MEK5	MEKK3-MEK5 inh
O=C1NN(c2ccccc2)C(=O)/C1=C/c1ccc(-c2ccc(C(=O)O)cc2)o1	7	103	3	100	-34	nt	nt	nt
COc1ccc2oc(C(=O)OC(C)C(=O)NC3(C#N)CCCCC3)c(C)c2c1 (centres undefined)	10	nt	nt	nt	11	nt	nt	nt
O=C(Nc1ccncc1)Nc1cccc(C(F)(F)F)c1	18	101	-3	100	14	nt	nt	nt
Cc1c(N=C2SCC(=O)N2/N=C/c2ccccc2)c(=O)n(-c2ccccc2)n1C	0	102	0	129*	-12	97	0	100
C=CCn1c(N)c(C(=O)OC(C)CC)c2nc3ccccc3nc21 (centres undefined)	nt	99	1	103	nt	nt	nt	nt
O=C(Nc1cccc([N+](=O)[O-])c1)c1ccncc1	9	101	-1	141*	-4	98	-5	100
COc1cccc(N2[C@@H](CC(=O)O)c3ccc(/C=C/C(=O)O)cc3S2(=O)=O)c1	-30	101	1	99	-8	nt	nt	nt
CCOc1ccccc1-n1c(SCC(=O)N2CCCc3ccccc32)nnc1-c1cccnc1	10	104	-1	132*	10	112	4	105
CC(C)CNC(=S)Nc1ccccc1F	-10	104	0	94	19	nt	nt	nt
CCC(/C=C1\Sc2ccc(OC)cc2N1CCO)=C\c1sc2ccc(OC)cc2[n+]1CCO	23	1.0*[inhibitor]	-27	36*[inhibitor]	40	1.0*[inhibitor]	-35	39*
CCc1cccc2c(C(=O)COC(=O)c3cccc(S(=O)(=O)N(C)C4CCCCC4)c3)c[nH]c12	11	100	2	132*	0	116	6	96
CCC(=O)N(C)CCc1cc2c(c(OC)c1/C=N/NC(=O)c1ccc(Br)cc1)OCO2	17	99	0	131*	-8	67	-10	85
COc1cc(O)c(C(CC(=O)N2CCCC(C)C2)c2ccc3c(c2)OCO3)c(OC)c1 (centres undefined)	16	142*	2	121	0	104	1	98
Cc1occc1-c1nnc(SCC(=O)N2CCOCC2)o1	3	3.0*[inhibitor]	-18	2.0*[inhibitor]	-11	102	-1	102
CC1CC2(NC(=O)NC2=O)C(C)CN1C (centres undefined)	2	107	4	106	-1	nt	nt	nt
OCCN(CCO)CC(O)COc1ccc(C23CC4CC(CC(C4)C2)C3)cc1 (centres undefined)	nt	122	3	132*	nt	140	15	107
Cc1cc(S(=O)(=O)NCc2ccccc2)ccc1OCC(=O)N1CCCC1	-2	97	3	99	6	nt	nt	nt
COc1cc(/C=N/NC(=O)COc2ccccc2[N+](=O)[O-])ccc1OC(=O)c1ccco1	-10	93	0	92	4	nt	nt	nt
CCOCC(=O)Nc1nc2ccc(OC)cc2s1	7	89	-14	81*[inhibitor]	0	97	-3	96
CCCCCCOc1ccc(NC(=O)CC2C(=O)N(CC)C(=S)N2Cc2ccco2)cc1 (centres undefined)	15	141*	3	110	-8	111	3	107
COc1c(C=O)cc2c3c1CCCN3CCC2	-6	114	3	109	6	nt	nt	nt
COc1ccccc1CNC(=O)c1ccc(N2CCOCC2)c([N+](=O)[O-])c1	2	53	-19	44*[inhibitor]	-4	104	3	110
COc1cc(/C=C/C(=O)Nc2ccncc2)cc(OC)c1OC	2	106	0	146*	0	112	3	106
C=CCNC(=O)CN1C(=O)C2C3c4ccccc4C(c4ccccc43)C2C1=O (centres undefined)	5	107	0	109	-1	nt	nt	nt
COc1cc(NC(=O)c2cc(C)nc3ccccc23)cc(OC)c1	8	117	7	129*	-7	96	-4	98
SMILES	Apaf-1 inh	MEKK2wt PB1 HTS	MEKK2 mut-MEK5	MEKK3 PB1 HTS	UBC13 inh	MEKK2wt confirm	MEKK2mut-MEK5	MEKK3-MEK5 inh
O=C1NC(=Nc2cccc(Cl)c2)SC1Cc1cccc(Cl)c1Cl (centres undefined)	7	92	-4	95	7	nt	nt	nt
COC(=O)N/N=C/c1cc(N=Nc2ccccc2)ccc1O	-9	97	0	95	-85	nt	nt	nt
CCCCNc1c([N+](=O)[O-])cc(C(=O)O)cc1[N+](=O)[O-]	2	107	0	138*	-16	103	1	102
COc1cc(/C=C2\SC(=S)N(NC(=O)c3ccc(O)c(OC)c3)C2=O)ccc1O	7	93	1	103	-97	nt	nt	nt
COc1cc(CNCc2cccs2)ccc1OCc1cccs1	-6	-1.0*[inhibitor]	-27	2.0*[inhibitor]	16	122	12	102
Cc1sc(N/N=C/c2ccco2)nc1-c1ccccc1	30	98	-1	131*	-11	106	5	103
CCCCN(C(=O)Nc1ccc(OCC)cc1)C1CCN(C(C)=O)CC1	4	-1.0*[inhibitor]	-3	93	-10	101	3	98
CCOc1cc(N2CCOCC2)c(OCC)cc1NC(=O)c1ccc(OCc2c(C)noc2C)c(OC)c1	6	105	1	131*	-9	104	6	102
Cc1ccccc1-c1nnc(SCC(=O)N(C)c2c(N)n(Cc3ccccc3)c(=O)[nH]c2=O)n1C	1	nt	nt	nt	2	nt	nt	nt
CCNc1c([N+](=O)[O-])c(=O)oc2ccccc12	-1	104	-1	108	0	nt	nt	nt
CCC1C(=O)N=C(SCC(=O)Nc2ccccc2)NC1=O (centres undefined)	-11	104	3	110	3	nt	nt	nt
C=CCc1ccc(OCCOc2ccc(/C=N/n3cnnc3)cc2OCC)c(OC)c1	0	116	27*	111	7	101	-7	104
COc1ccccc1CN1[C@@H](CC(=O)O)c2cc(F)ccc2S1(=O)=O	10	108	5	107	6	nt	nt	nt
CN1c2ccccc2C(C)(C)C12C=Cc1cc(O)ccc1O2 (centres undefined)	10	99	6	107	-23	nt	nt	nt
CC(NC(=O)CNC(=O)C(Cc1ccccc1)NC(=O)OCc1ccccc1)C(N)=O (centres undefined)	-5	78	-13	84	-6	nt	nt	nt
O=C(NC1CCCCC1)N1CCNCC1	-8	102	1	99	10	nt	nt	nt
CCCc1c(C(=O)N/N=C/c2cccc(OCc3ccc(F)cc3)c2)nnn1-c1nonc1N	8	100	1	103	-5	nt	nt	nt
